Series [1] concerns the target Proto-oncogene tyrosine-protein kinase receptor Ret (Homo sapiens) (UniProt P07949). In words: Inhibition of Ret (unknown origin) at 1 uM by FRET method. In a few lines: (§1)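 Single-point screen at 1 uM against a panel of 58 representative kinases. Readout was labeled-peptide phosphorylation by FRET (Z′-LYTE), using the vendor's protocols.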
Series [2] concerns HEK293. In words: Effect on total JNK protein level in HEK293 cells transfected with Flag DLK (unknown origin) at 0.1 to 10 uM incubated for 5 hrs by Western blot analysis. To be noted: human, hek293, 5 h. On the technique in general: Immunoblotting shows a protein as a band on a membrane.
Series [3] concerns the target BDNF/NT-3 growth factors receptor (Homo sapiens, UniProt Q16620). To be noted: 1 uM.
Series [4] deals with Non-receptor tyrosine-protein kinase TYK2 (Homo sapiens) (UniProt P29597). Briefly: Inhibition of TYK2 (unknown origin) at 1 uM by FRET method. In a few lines: as §1
Series [5] concerns the target Macrophage colony-stimulating factor 1 receptor (Homo sapiens, UniProt P07333). In words: Inhibition of CSF1R (unknown origin) by FRET method.
Series [6] deals with Interleukin-1 receptor-associated kinase 4 (Homo sapiens) (UniProt Q9NWZ3). Briefly: Inhibition of IRAK4 (unknown origin) at 1 uM by FRET method. In a few lines: (§2)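 SelectScreen panel of 58 kinases, each tested at a single 1 µM compound concentration. Read-out was Z′-LYTE FRET of labeled peptide phosphorylation, run by the vendor's protocols, reported as percent inhibition.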

The target in series [7] is Serine/threonine-protein kinase pim-1 (Homo sapiens) (UniProt P11309). Briefly: Inhibition of PIM1 (unknown origin) at 1 uM by FRET method. In a few lines: as §1
Series [8] has as its target Serine/threonine-protein kinase PAK 4 (Homo sapiens) (UniProt O96013). Briefly: Inhibition of PAK4 (unknown origin) at 1 uM by FRET method. The gist of the method:
as §1

Series [9] concerns the target T1, Mitogen-activated protein kinase kinase kinase 12 (Homo sapiens) (UniProt Q12852).
T1 sequence (whole entry): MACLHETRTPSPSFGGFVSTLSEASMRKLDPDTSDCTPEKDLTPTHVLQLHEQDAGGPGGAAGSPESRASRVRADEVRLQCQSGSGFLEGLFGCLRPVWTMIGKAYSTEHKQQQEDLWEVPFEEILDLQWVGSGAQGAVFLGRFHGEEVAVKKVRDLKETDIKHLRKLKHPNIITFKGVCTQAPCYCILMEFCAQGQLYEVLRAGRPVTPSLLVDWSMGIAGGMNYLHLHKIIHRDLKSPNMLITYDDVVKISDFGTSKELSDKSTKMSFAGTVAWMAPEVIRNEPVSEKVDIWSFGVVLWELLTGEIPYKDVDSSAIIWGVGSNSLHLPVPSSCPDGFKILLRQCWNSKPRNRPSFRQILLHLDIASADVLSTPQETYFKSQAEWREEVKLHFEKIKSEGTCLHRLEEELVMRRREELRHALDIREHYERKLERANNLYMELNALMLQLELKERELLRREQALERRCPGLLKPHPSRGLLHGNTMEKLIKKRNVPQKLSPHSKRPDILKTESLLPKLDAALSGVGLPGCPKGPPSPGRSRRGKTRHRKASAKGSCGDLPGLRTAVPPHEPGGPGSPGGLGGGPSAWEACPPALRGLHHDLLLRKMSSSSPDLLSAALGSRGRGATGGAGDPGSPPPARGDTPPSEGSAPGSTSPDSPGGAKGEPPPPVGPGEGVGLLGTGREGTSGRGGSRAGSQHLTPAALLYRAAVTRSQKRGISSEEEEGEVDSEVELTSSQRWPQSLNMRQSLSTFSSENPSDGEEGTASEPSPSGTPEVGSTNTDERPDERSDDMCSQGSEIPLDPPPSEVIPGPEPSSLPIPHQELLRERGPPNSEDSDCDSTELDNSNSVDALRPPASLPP
Briefly: Inhibition of Flag DLK (unknown origin) transfected in HEK293 cells assessed as reduction of phosphorylation of MKK7 at 0.1 to 10 uM incubated for 5 hrs measured by Western blot analysis. It counts as cell-based. The gist of the method:
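HEK293 cells were transfected with Flag-tagged DLK, with kinase-dead DLK K152A as comparator, 24 h before compound addition. Cells were then exposed to compound for 5 h. Phospho-MKK4, phospho-MKK7, phospho-JNK and phospho-c-Jun were probed.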

Series [10] addresses Mitogen-activated protein kinase 8 (Homo sapiens, UniProt P45983). In words: Inhibition of JNK1 (unknown origin) by FRET method. The gist of the method: (§3)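 JNK1, JNK2 and JNK3 IC50 values came from a 10-point dose–response enzymatic assay.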
The target in series [11] is MAP kinase-activated protein kinase 2 (Homo sapiens) (UniProt P49137). In words: Inhibition of MAPKAPK2 (unknown origin) at 1 uM by FRET method. In a few lines:
as §2

Series [12] deals with T2, Mitogen-activated protein kinase kinase kinase 9 (Homo sapiens, UniProt P80192). Briefly: Inhibition of MLK1 (unknown origin) by FRET method. In a few lines: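 Biochemical IC50 determination from a 10-point dose-response in an enzymatic Z′-LYTE assay. Labeled-peptide phosphorylation was read by FRET under the vendor's protocols.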
Target sequence in this assay (P80192 whole entry): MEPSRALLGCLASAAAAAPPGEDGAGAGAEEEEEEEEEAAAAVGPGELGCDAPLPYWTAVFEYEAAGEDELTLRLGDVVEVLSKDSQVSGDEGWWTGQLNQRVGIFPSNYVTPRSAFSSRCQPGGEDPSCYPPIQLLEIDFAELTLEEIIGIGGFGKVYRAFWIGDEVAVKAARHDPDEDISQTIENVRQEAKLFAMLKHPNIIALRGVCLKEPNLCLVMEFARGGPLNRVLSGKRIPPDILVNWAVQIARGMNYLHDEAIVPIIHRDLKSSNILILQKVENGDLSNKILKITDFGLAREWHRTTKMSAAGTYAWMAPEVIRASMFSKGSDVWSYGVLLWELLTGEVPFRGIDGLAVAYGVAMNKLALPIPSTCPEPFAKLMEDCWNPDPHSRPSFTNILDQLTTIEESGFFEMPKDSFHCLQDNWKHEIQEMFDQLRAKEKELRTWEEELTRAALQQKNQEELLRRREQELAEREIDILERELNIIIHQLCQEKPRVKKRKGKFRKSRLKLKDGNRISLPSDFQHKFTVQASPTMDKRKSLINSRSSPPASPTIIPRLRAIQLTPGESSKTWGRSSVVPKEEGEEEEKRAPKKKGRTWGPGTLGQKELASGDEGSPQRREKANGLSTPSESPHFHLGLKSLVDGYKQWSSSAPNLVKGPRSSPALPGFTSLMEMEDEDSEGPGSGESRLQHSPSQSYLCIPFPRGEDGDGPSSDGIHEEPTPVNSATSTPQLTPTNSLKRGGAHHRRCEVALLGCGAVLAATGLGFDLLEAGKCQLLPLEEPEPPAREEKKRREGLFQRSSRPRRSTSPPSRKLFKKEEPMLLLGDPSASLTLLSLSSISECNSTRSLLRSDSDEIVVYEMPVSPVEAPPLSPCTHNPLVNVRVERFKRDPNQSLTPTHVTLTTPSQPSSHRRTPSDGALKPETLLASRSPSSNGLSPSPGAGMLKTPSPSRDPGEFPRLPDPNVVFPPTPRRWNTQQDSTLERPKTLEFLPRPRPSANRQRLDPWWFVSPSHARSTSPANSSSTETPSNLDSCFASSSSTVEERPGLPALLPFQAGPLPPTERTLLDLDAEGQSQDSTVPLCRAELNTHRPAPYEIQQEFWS
The target in series [13] is 5'-AMP-activated protein kinase catalytic subunit alpha-1 (Homo sapiens) (UniProt Q13131). Briefly: Inhibition of PRKAA1 (unknown origin) at 1 uM by FRET method. The gist of the method:
as §1

Series [14] addresses Mitogen-activated protein kinase 9 (Homo sapiens, UniProt P45984). In words: Inhibition of JNK2 (unknown origin) by FRET method. The gist of the method:
as §3

Series [15] concerns the target Glycogen synthase kinase-3 beta (Homo sapiens, UniProt P49841). Briefly: Inhibition of GSK3beta (unknown origin) at 1 uM by FRET method. The gist of the method:
as §2

Series [16] addresses T2, Mitogen-activated protein kinase kinase kinase 9. In words: Inhibition of MLK1 (unknown origin) at 1 uM by FRET method. The gist of the method:
as §1
Target sequence in this assay (P80192 whole entry, looked up): as the sequence (P80192 whole entry) above

Series [17] addresses Angiopoietin-1 receptor (Homo sapiens) (UniProt Q02763). In words: Inhibition of Tie2 (unknown origin) at 1 uM by FRET method. In a few lines:
as §1

Series [18] addresses T3, Mitogen-activated protein kinase kinase kinase 12 (Homo sapiens, UniProt Q12852).
T3 sequence (Q12852 whole entry): T1 sequence (whole entry)
In words: Inhibition of Dox inducible human DLK transfected in HEK293 cells assessed as reduction in JNK phosphorylation incubated for 5.5 hrs measured by Hoechst 33342 staining based imaging analysis. Type of series: cell-based.

For series [19], the target named is Serine/threonine-protein kinase Chk1 (Homo sapiens) (UniProt O14757). Briefly: Inhibition of CHK1 (unknown origin) at 1 uM by FRET method. In a few lines:
as §2

For series [20], the target named is Receptor-type tyrosine-protein kinase FLT3 (Homo sapiens) (UniProt P36888). To be noted: 1 uM.
Chain of Receptor-type tyrosine-protein kinase FLT3 (Homo sapiens) (P36888 whole entry): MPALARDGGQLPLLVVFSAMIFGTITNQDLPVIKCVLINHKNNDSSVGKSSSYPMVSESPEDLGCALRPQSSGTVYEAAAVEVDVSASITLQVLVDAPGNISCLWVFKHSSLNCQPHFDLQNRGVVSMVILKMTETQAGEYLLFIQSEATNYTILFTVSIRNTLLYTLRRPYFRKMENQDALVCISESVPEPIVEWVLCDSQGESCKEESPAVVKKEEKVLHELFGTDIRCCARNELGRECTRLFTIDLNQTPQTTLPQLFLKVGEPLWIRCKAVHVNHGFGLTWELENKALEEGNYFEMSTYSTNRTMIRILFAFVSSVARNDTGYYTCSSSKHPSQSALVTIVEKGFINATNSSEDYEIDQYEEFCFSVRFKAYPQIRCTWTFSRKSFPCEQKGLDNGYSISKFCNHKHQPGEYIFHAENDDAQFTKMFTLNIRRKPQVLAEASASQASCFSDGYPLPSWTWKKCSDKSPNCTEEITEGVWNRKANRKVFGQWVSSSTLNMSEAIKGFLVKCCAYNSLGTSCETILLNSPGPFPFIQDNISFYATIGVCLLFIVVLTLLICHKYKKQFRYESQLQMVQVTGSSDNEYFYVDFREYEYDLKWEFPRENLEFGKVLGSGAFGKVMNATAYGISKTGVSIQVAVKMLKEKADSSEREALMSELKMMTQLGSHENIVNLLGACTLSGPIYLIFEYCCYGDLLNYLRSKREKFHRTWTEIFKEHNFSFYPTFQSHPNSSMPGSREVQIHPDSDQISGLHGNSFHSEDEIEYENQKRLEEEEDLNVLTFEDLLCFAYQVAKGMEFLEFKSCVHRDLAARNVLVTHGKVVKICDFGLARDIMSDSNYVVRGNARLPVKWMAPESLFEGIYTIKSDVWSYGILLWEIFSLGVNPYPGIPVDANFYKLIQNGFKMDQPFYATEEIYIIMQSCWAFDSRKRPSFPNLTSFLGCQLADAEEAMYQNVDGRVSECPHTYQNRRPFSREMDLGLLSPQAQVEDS
The target of series [21] is Ribosomal protein S6 kinase beta-1 (Homo sapiens) (UniProt P23443). Briefly: Inhibition of p70S6K (unknown origin) at 1 uM by FRET method. The gist of the method: as §1
For series [22], the system named is Rattus norvegicus. Briefly: Dose normalized free AUC in rat at 0.4 or 1 mg/kg, iv and 1 or 5 mg/kg, po. The following applies: in vivo.
Series [23] deals with human MDR1. Briefly: Permeability across apical to basolateral side in MDCK cells transfected with human MDR1 at 5 uM by LC-MS/MS analysis. The following applies: dog.

Activity calls are given as the source filed them. The calls are words filed in the database; no cut-off is given here.

In general, inhibition refers to the relative decrease from the control value, in per cent. Usually IC50 stands for the concentration at which inhibition is half-maximal. As usually defined, the Papp A→B is how fast a substance crosses the layer from the apical side.

Chain of Macrophage colony-stimulating factor 1 receptor (P07333 whole entry): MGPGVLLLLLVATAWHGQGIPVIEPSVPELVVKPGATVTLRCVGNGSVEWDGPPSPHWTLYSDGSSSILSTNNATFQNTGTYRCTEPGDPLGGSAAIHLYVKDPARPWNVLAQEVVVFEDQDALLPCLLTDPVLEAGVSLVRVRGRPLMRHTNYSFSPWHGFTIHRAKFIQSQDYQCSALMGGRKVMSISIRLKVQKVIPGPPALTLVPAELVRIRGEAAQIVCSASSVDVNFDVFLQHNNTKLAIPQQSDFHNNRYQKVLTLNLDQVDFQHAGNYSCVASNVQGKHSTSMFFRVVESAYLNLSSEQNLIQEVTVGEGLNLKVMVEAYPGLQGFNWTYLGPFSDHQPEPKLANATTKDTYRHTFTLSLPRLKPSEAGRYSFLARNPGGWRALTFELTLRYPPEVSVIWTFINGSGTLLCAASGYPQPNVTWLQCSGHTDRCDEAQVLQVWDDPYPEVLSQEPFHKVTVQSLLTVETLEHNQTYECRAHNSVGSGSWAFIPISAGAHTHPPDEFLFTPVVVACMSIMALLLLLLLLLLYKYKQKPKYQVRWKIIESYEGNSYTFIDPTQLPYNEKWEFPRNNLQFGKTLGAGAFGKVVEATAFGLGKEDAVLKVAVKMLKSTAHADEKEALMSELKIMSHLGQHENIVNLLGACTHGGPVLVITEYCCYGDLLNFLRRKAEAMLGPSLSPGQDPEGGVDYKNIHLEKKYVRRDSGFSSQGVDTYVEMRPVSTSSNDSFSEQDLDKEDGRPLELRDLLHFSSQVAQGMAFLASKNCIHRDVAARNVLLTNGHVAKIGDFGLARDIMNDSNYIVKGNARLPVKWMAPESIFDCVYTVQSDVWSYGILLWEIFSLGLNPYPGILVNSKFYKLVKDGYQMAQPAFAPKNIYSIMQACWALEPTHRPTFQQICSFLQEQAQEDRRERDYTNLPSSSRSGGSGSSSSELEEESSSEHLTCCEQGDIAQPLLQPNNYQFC
Chain of MAP kinase-activated protein kinase 2 (Homo sapiens) (P49137 whole entry, looked up): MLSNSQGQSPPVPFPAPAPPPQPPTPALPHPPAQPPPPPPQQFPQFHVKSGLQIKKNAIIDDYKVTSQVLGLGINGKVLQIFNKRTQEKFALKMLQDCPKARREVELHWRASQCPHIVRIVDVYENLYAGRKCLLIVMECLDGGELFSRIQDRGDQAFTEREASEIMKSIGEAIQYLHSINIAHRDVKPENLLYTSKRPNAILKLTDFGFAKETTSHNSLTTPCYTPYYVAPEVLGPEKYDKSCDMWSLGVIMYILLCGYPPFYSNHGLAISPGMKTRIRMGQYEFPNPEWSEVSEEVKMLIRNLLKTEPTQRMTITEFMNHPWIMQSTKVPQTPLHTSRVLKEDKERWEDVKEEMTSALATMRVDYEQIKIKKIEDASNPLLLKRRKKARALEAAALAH
Chain of Glycogen synthase kinase-3 beta (P49841 whole entry, looked up): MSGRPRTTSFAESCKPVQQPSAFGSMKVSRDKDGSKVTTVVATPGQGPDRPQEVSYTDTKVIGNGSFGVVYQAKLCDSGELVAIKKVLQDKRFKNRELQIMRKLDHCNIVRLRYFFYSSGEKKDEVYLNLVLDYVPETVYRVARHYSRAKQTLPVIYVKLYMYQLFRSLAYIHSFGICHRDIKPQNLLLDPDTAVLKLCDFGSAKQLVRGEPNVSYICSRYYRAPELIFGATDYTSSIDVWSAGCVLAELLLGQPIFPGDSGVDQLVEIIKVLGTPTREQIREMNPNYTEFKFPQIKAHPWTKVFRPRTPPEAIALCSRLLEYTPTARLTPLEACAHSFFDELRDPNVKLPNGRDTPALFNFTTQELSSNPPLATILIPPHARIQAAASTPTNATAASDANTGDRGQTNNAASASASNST
Chain of Mitogen-activated protein kinase 8 (P45983 whole entry): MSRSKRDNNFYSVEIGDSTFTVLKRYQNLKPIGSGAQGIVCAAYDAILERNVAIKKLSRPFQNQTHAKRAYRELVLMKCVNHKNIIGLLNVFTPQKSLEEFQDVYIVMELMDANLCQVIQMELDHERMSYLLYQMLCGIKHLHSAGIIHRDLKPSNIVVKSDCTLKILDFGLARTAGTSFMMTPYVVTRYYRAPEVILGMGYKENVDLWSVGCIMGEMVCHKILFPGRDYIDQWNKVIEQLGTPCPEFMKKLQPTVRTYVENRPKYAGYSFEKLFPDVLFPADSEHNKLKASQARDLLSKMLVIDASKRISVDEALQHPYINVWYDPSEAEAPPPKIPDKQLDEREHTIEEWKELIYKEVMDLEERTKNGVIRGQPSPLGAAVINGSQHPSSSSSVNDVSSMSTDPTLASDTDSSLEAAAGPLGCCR
Chain of Serine/threonine-protein kinase PAK 4 (Homo sapiens) (O96013 whole entry, looked up): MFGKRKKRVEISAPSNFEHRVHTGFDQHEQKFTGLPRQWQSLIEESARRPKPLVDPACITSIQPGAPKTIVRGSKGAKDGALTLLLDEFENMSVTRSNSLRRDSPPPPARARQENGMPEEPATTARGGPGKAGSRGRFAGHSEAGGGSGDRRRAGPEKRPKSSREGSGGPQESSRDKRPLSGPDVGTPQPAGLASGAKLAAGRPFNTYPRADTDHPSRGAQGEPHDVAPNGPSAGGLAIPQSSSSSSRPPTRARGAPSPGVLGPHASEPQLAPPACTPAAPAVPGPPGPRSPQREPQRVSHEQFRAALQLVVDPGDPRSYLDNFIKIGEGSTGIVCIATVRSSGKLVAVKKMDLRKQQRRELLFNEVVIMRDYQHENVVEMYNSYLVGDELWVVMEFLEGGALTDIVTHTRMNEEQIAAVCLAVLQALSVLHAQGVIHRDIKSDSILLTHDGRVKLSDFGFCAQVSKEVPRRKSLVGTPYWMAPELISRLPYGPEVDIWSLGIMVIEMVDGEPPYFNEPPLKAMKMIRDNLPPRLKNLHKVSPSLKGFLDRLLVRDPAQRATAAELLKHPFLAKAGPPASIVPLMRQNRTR

For `N#Cc1ccnc(Nc2cc(C3CCN(C4COC4)CC3)n(C3CCCC3)n2)c1`, the inhibition in [1] was determined as 29.6%; in [3], 50.5%; in series [4], 25.6%; in series [6] it was 19.5%; in [7], 6.6%; in series [8], 48%. The inhibition in series [11] is 6.7%; in series [13], 1.8%; in series [15] it was 58.6%; in series [16], 4.4%; in series [17] it was 1.8%; in series [19], -2.3%. In addition, the inhibition in series [20] stood at 65.4%; in [21], 0.8%. In series [2], the Activity entry is “Non-toxic”. The IC50 in [5] was 57 nM; in [10], 1040 nM; in series [12] it was over 10000 nM; in [14], 5000 nM; in [18] it was 536 nM. Moreover, the inhibition entry in [9] is “Active”. Further, the fAUC/dose in series [22] stood at 0.03 kg·h/L. For the same molecule, the Papp A→B at 5 µM in series [23] was determined as 8.8 ×10⁻⁶ cm/s.

These data come from ChEMBL document CHEMBL3627690, “Scaffold-Hopping and Structure-Based Discovery of Potent, Selective, And Brain Penetrant N-(1H-Pyrazol-3-yl)pyridin-2-amine Inhibitors of Dual Leucine Zipper Kinase (DLK, MAP3K12)” (J Med Chem, 2015).
